We go through two molecules from ChEMBL document CHEMBL1156480, “Insensitivity to Abeta42-lowering nonsteroidal anti-inflammatory drugs and gamma-secretase inhibitors is common among aggressive presenilin-1 mutations” (J Biol Chem, 2007).

What all share (type): cell-based
Holding throughout (design): scale not given: the % may be the effect or the level left

For assay [1], the system named is Presenilin-1 (Homo sapiens), P49768 [L166P]. The assay can be described thus: Reduction of human PS1 L166P mutant-induced amyloid beta-42 level in CHO cells overexpressing human APP751 at 100 nM after 24 hrs by liquid phase electrochemiluminescence assay relative to control. The procedure, abridged:
(§1)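 APP751 CHO cells stably expressing PS1-ΔExon9, PS1-L166P or PS1-WT, cultured in parallel in serum-containing medium. Treated 24 h with increasing γ-secretase inhibitor concentrations or DMSO. Conditioned-media Abeta40/Abeta42 quantified by LPECL against synthetic peptide standards (16–2000 pg/ml). Duplicates normalized to DMSO. n = 3, one-way ANOVA with Dunnett's test versus PS1-WT.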

Assay [2] has the same test system. Put plainly: Reduction of human PS1 L166P mutant-induced amyloid beta-40 level in CHO cells overexpressing human APP751 at 100 nM after 24 hrs by liquid phase electrochemiluminescence assay relative to control. The procedure, abridged: as §1
The test system is the same in assay [3]. Put plainly: Reduction of human PS1 L166P mutant-induced amyloid beta42 level in CHO cells overexpressing human APP751 at 25 nM after 24 hrs by liquid phase electrochemiluminescence assay relative to control. The essentials: as §1
Assay [4] relates to CHO. The assay can be described thus: Reduction of human PS1 delta exon9 mutant-induced amyloid beta40 level in CHO cells overexpressing human APP751 at 50 nM after 24 hrs by liquid phase electrochemiluminescence assay relative to control.
The test system of assay [5] is Presenilin-1 (Homo sapiens), P49768 [L166P]. Put plainly: Reduction of human PS1 L166P mutant-induced amyloid beta-40 level in CHO cells overexpressing human APP751 at 50 nM after 24 hrs by liquid phase electrochemiluminescence assay relative to control. The essentials: as §1
The subject of assay [6] is CHO. The assay can be described thus: Reduction of human PS1 delta exon9 mutant-induced amyloid beta-42 level in CHO cells overexpressing human APP751 at 50 nM after 24 hrs by liquid phase electrochemiluminescence assay relative to control.
In assay [7] the target is Presenilin-1 (Homo sapiens) (UniProt P49768). Put plainly: Reduction of human wild type PS1-induced amyloid beta-42 level in CHO cells overexpressing human APP751 at 100 nM after 24 hrs by liquid phase electrochemiluminescence assay relative to control.
The target is the same in assay [8]. The assay can be described thus: Reduction of human wild type PS1-induced amyloid beta-42 level in CHO cells overexpressing human APP751 at 25 nM after 24 hrs by liquid phase electrochemiluminescence assay relative to control.
In assay [9] the test system is CHO. Put plainly: Reduction of human PS1 delta exon9 mutant-induced amyloid beta-40 level in CHO cells overexpressing human APP751 at 25 nM after 24 hrs by liquid phase electrochemiluminescence assay relative to control. The essentials: as §1
For assay [10], the target named is Presenilin-1 (Homo sapiens) (UniProt P49768). Put plainly: Reduction of human wild type PS1-induced amyloid beta-42 level in CHO cells overexpressing human APP751 at 50 nM after 24 hrs by liquid phase electrochemiluminescence assay relative to control.
The subject of assay [11] is CHO. Put plainly: Reduction of human PS1 delta exon9 mutant-induced amyloid beta-42 level in CHO cells overexpressing human APP751 at 25 nM after 24 hrs by liquid phase electrochemiluminescence assay relative to control. The essentials: as §1
In assay [12] the test system is CHO. The assay can be described thus: Reduction of human PS1 delta exon9 mutant-induced amyloid beta-40 level in CHO cells overexpressing human APP751 at 100 nM after 24 hrs by liquid phase electrochemiluminescence assay relative to control. The procedure, abridged:
as §1

Assay [13] has as its target Presenilin-1 (Homo sapiens) (UniProt P49768). The assay can be described thus: Reduction of human wild type PS1-induced amyloid beta-40 level in CHO cells overexpressing human APP751 at 25 nM after 24 hrs by liquid phase electrochemiluminescence assay relative to control.
The test system of assay [14] is CHO. The assay can be described thus: Reduction of human PS1 delta exon9 mutant-induced amyloid beta-42 level in CHO cells overexpressing human APP751 at 100 nM after 24 hrs by liquid phase electrochemiluminescence assay relative to control. The essentials: as §1
Assay [15] concerns the target Presenilin-1 (Homo sapiens) (UniProt P49768). The assay can be described thus: Reduction of human wild type PS1-induced amyloid beta-40 level in CHO cells overexpressing human APP751 at 50 nM after 24 hrs by liquid phase electrochemiluminescence assay relative to control.
Assay [16] has the same target. Put plainly: Reduction of human wild type PS1-induced amyloid beta-40 level in CHO cells overexpressing human APP751 at 100 nM after 24 hrs by liquid phase electrochemiluminescence assay relative to control.
For assay [17], the system named is Presenilin-1 (Homo sapiens), P49768 [L166P]. Put plainly: Reduction of human PS1 L166P mutant-induced amyloid beta-40 level in CHO cells overexpressing human APP751 at 25 nM after 24 hrs by liquid phase electrochemiluminescence assay relative to control. The procedure, abridged:
as §1

Assay [18] has the same test system. Put plainly: Reduction of human PS1 L166P mutant-induced amyloid beta42 level in CHO cells overexpressing human APP751 at 50 nM after 24 hrs by liquid phase electrochemiluminescence assay relative to control. The procedure, abridged: as §1
Assay [19] shares this test system. Put plainly: Reduction of human PS1 L166P mutant-induced amyloid beta-40 level in CHO cells overexpressing human APP751 at 250 nM after 24 hrs by liquid phase electrochemiluminescence assay relative to control. The procedure, abridged: as §1
In assay [20] the test system is CHO. Put plainly: Reduction of human PS1 delta exon9 mutant-induced amyloid beta-40 level in CHO cells overexpressing human APP751 at 500 nM after 24 hrs by liquid phase electrochemiluminescence assay relative to control. The procedure, abridged:
as §1

The test system of assay [21] is Presenilin-1 (Homo sapiens), P49768 [L166P]. Put plainly: Reduction of human PS1 L166P mutant-induced amyloid beta-42 level in CHO cells overexpressing human APP751 at 250 nM after 24 hrs by liquid phase electrochemiluminescence assay relative to control. The procedure, abridged: as §1
For assay [22], the system named is CHO. Put plainly: Reduction of human PS1 delta exon9 mutant-induced amyloid beta-42 level in CHO cells overexpressing human APP751 at 500 nM after 24 hrs by liquid phase electrochemiluminescence assay relative to control.
The target in assay [23] is Presenilin-1 (Homo sapiens) (UniProt P49768). Put plainly: Reduction of human wild type PS1-induced amyloid beta-42 level in CHO cells overexpressing human APP751 at 250 nM after 24 hrs by liquid phase electrochemiluminescence assay relative to control.
Assay [24] has the same target. The assay can be described thus: Reduction of human wild type PS1-induced amyloid beta-40 level in CHO cells overexpressing human APP751 at 250 nM after 24 hrs by liquid phase electrochemiluminescence assay relative to control.
The test system of assay [25] is CHO. The assay can be described thus: Reduction of human PS1 delta exon9 mutant-induced amyloid beta-40 level in CHO cells overexpressing human APP751 at 250 nM after 24 hrs by liquid phase electrochemiluminescence assay relative to control. The essentials: as §1
Assay [26] relates to Presenilin-1 (Homo sapiens), P49768 [L166P]. The assay can be described thus: Reduction of human PS1 L166P mutant-induced amyloid beta-42 level in CHO cells overexpressing human APP751 at 500 nM after 24 hrs by liquid phase electrochemiluminescence assay relative to control. The essentials:
as §1

The target of assay [27] is Presenilin-1 (Homo sapiens) (UniProt P49768). The assay can be described thus: Reduction of human wild type PS1-induced amyloid beta-40 level in CHO cells overexpressing human APP751 at 500 nM after 24 hrs by liquid phase electrochemiluminescence assay relative to control.
Assay [28] concerns Presenilin-1 (Homo sapiens), P49768 [L166P]. Put plainly: Reduction of human PS1 L166P mutant-induced amyloid beta40 level in CHO cells overexpressing human APP751 at 500 nM after 24 hrs by liquid phase electrochemiluminescence assay relative to control. The essentials: as §1
Assay [29] deals with Presenilin-1 (Homo sapiens) (UniProt P49768). The assay can be described thus: Reduction of human wild type PS1-induced amyloid beta-42 level in CHO cells overexpressing human APP751 at 500 nM after 24 hrs by liquid phase electrochemiluminescence assay relative to control.
The test system of assay [30] is CHO. Put plainly: Reduction of human PS1 delta exon9 mutant-induced amyloid beta-42 level in CHO cells overexpressing human APP751 at 250 nM after 24 hrs by liquid phase electrochemiluminescence assay relative to control. The essentials:
as §1

Regarding `C[C@H](NC(=O)Cc1cc(F)cc(F)c1)C(=O)N[C@H](C(=O)OC(C)(C)C)c1ccccc1`, the Activity turned out to be 34.5% in assay [1]; 14.9% in [2]; 72.3% in assay [3]; 90.2% in assay [4]; 30.3% in assay [5]; 94.9% in assay [6]. In addition, the Activity in [7] worked out at 8.13%; in [8], 44%; in assay [9] it was 101%; in assay [10], 18.8%; in [11] it was 107%; in assay [12], 60.8%. The Activity in assay [13] came out at 33.8%; in assay [14], 65.9%; in assay [15] it was 14.6%; in assay [16], 5.82%; in assay [17], 54.4%; in assay [18], 50.3%.

As for `CC(C)C[C@H](NC(=O)C(Cc1ccccc1)C[C@@H](O)[C@H](Cc1ccccc1)NC(=O)OC(C)(C)C)C(=O)N[C@@H](Cc1ccccc1)C(N)=O` (single isomer, unassigned), the Activity in assay [1] was found to be 62.3%; in assay [19], 20.6%; in [20], 33.4%; in assay [2], 41.5%; in assay [21] it was 44.1%; in assay [22], 34.1%. The Activity was determined as 11.3% in assay [7]; 3.28% in assay [23]; 2.95% in assay [24]; 86.3% in assay [12]; 54% in assay [25]; 34.2% in [26]. In addition, the Activity turned out to be 98.3% in [14]; 8.1% in [16]; 1.92% in assay [27]; 13.1% in assay [28]; 2.59% in assay [29]; 54.5% in assay [30].
